Reference: ChEMBL document CHEMBL4004828, “Synthesis and biological evaluation of fluorinated N-benzoyl and N-phenylacetoyl derivatives of 3-(4-aminophenyl)-coumarin-7-O-sulfamate as steroid sulfatase inhibitors” (Eur J Med Chem, 2017)

Tests used:
Steryl-sulfatase = target: T1, Steryl-sulfatase (Homo sapiens, UniProt P08842); test: Inhibition of human placenta steroid sulfatase using p-nitrophenyl sulfate as substrate after 15 mins
T1 sequence (P08842 whole entry): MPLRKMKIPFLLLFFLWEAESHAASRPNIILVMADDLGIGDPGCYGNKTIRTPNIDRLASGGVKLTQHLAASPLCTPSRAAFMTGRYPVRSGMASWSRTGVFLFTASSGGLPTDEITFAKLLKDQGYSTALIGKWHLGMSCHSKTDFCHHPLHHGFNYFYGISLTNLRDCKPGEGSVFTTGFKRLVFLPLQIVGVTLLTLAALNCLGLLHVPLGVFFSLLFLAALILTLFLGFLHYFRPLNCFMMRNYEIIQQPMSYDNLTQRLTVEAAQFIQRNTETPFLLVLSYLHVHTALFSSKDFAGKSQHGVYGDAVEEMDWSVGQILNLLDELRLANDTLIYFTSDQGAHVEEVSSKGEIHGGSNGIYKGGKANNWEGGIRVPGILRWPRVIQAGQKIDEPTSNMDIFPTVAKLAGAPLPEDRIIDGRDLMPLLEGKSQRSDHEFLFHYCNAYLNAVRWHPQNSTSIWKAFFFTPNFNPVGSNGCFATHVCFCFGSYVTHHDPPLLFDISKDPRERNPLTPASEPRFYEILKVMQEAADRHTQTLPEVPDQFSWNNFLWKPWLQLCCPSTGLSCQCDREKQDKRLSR
How it was run: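 STS extracted from human placenta, purified to homogeneity by multi-step chromatography; 5 U enzyme in 20 mM Tris–HCl pH 7.4 with 3 mM p-nitrophenyl sulfate and inhibitor 0.01–100 µM, 37 °C for 15 min. Stopped with 1 M NaOH; released p-nitrophenol read at 405 nm. Triplicate measurements; IC50 calculated.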

MDA-MB-231 = test: Cytotoxicity against human MDA-MB-231 cells assessed as growth inhibition after 120 hrs by MTT assay; assay type: functional; conditions: MDA-MB-231, 120 h
How it was run: (§1)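 Cells grown in phenol red-free high-glucose DMEM with 10% FBS, penicillin (62.6 µg/mL) and streptomycin (40 µg/mL) at 37 °C, 10% CO2, screened for Mycoplasma. Exponentially growing cells exposed to test agents for 120 h; viability read by MTT assay; GI50 derived.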

MCF7 = test: Cytotoxicity against human MCF7 cells assessed as growth inhibition after 120 hrs by MTT assay; assay type: functional; conditions: MCF7, 120 h; how it was run: as §1
T47D = test: Cytotoxicity against human T47D cells assessed as growth inhibition after 120 hrs by MTT assay; assay type: functional; how it was run: as §1
SK-BR-3 = test: Cytotoxicity against human SKBR3 cells assessed as growth inhibition after 120 hrs by MTT assay; assay type: functional; conditions: SK-BR-3, 120 h; how it was run: as §1

SMILES | IC50 (Steryl-sulfatase) [µM] | GI50 (MDA-MB-231) [µM] | GI50 (MCF7) [µM] | GI50 (T47D) [µM] | GI50 (SK-BR-3) [µM]
NS(=O)(=O)Oc1ccc2cc(-c3ccc([N+](=O)[O-])cc3)c(=O)oc2c1 | 0.29 | – | – | – | –
NS(=O)(=O)Oc1ccc2cc(-c3ccc(NC(=O)Cc4ccc(F)c(F)c4)cc3)c(=O)oc2c1 | 0.36 | – | – | – | –
NS(=O)(=O)Oc1ccc2cc(-c3cc(F)c(F)c(F)c3)c(=O)oc2c1 | 0.29 | 56.3 | 32.6 | 30.7 | 61.3
NS(=O)(=O)Oc1ccc2cc(-c3ccc(NC(=O)c4ccccc4)cc3)c(=O)oc2c1 | 0.49 | – | – | – | –
NS(=O)(=O)Oc1ccc2cc(-c3ccc(NC(=O)Cc4ccc(OC(F)(F)F)cc4)cc3)c(=O)oc2c1 | 0.44 | – | – | – | –
NS(=O)(=O)Oc1ccc2cc(-c3ccc(NC(=O)c4ccc(F)c(F)c4)cc3)c(=O)oc2c1 | 0.18 | > 100 | > 100 | > 100 | > 100
NS(=O)(=O)Oc1ccc2cc(-c3ccc(F)c(F)c3)c(=O)oc2c1 | 0.28 | 61.5 | 30 | 43 | > 100
NS(=O)(=O)Oc1ccc2cc(-c3ccc(NC(=O)c4ccc(F)cc4)cc3)c(=O)oc2c1 | 0.21 | > 100 | > 100 | > 100 | > 100
NS(=O)(=O)Oc1ccc2cc(-c3ccc(NC(=O)c4c(F)c(F)c(F)c(F)c4F)cc3)c(=O)oc2c1 | 0.23 | – | – | – | –
CC/C(=C(\c1ccccc1)c1ccc(OCCN(C)C)cc1)c1ccccc1 [TAMOXIFEN] | – | 15.1 | 6.8 | 10.6 | 12.5

Continued, in another order:

IC50 (Steryl-sulfatase) [µM] | SMILES | GI50 (MDA-MB-231) [µM] | GI50 (MCF7) [µM] | GI50 (T47D) [µM] | GI50 (SK-BR-3) [µM]
1.38 | NS(=O)(=O)Oc1ccc2ccc(=O)oc2c1 | > 100 | > 100 | > 100 | > 100
0.38 | NS(=O)(=O)Oc1ccc2cc(-c3ccc(NC(=O)Cc4ccc(F)c(C(F)(F)F)c4)cc3)c(=O)oc2c1 | – | – | – | –
0.34 | NS(=O)(=O)Oc1ccc2cc(-c3ccc(NC(=O)Cc4c(F)c(F)c(F)c(F)c4F)cc3)c(=O)oc2c1 | – | – | – | –
0.26 | NS(=O)(=O)Oc1ccc2cc(-c3ccc(NC(=O)Cc4ccccc4)cc3)c(=O)oc2c1 | – | – | – | –
0.3 | NS(=O)(=O)Oc1ccc2cc(-c3ccc(NC(=O)Cc4cc(F)c(F)c(F)c4)cc3)c(=O)oc2c1 | 11.7 | 31.3 | 13.7 | 36.1
